Assay results taken from ChEMBL document CHEMBL3526146, “In vitro and in vivo metabolism and pharmacokinetics of BMS-562086, a potent and orally bioavailable corticotropin-releasing factor-1 receptor antagonist” (Drug Metab Dispos, 2012).

What was measured:
[1] = Drug metabolism in bile duct-cannulated Sprague-Dawley rat bile assessed as DPH-123554 metabolite level at 30 mg/kg, po after 12 hrs by LC-MS/MS analysis; assay type: ADME, organism-based; design: dose 30 mg/kg, route oral; conditions: in vivo
Procedure, shortened: (§1)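 Male bile-duct-cannulated Sprague-Dawley rats (n=3), fasted overnight, received 30 mg/kg by gavage in 0.5% methylcellulose. Urine and bile were collected 0-12 h and pooled by equal percentage weight across animals, then centrifuged. Supernatants were profiled by LC/MS/MS. Bile was also treated with β-glucuronidase in pH 4.8 acetate buffer, 37°C, 16 h.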

[2] = Drug metabolism in bile duct-cannulated Sprague-Dawley rat urine assessed as DPH-123554 metabolite level at 30 mg/kg, po after 12 hrs by LC-MS/MS analysis; assay type: ADME, organism-based; design: dose 30 mg/kg, route oral; conditions: in vivo; procedure, shortened: as §1
Serum = test: Metabolic stability in dog serum after 3 hrs by equilibrium dialysis; assay type: ADME, cell-free, Canis lupus familiaris
Procedure, shortened: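 Stability assessed in the serum samples from the equilibrium-dialysis setup: compound at final 12.8, 25.6 and 38.5 µM, dialysed against 134 mM phosphate buffer, pH 7.4, at 37°C with rotation at 20 rpm. Samples monitored for degradants over the 3-h incubation.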

[3] = Terminal half life in beagle dog at 1 mg/kg, iv; assay type: ADME, organism-based, Canis lupus familiaris; design: dose 1 mg/kg, route intravenous; conditions: in vivo, read-out: beta t1/2 (converted)
Procedure, shortened: (§2)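 Male beagle dogs (n=3), one-way IV/PO crossover with a one-week washout, fasted about 15 h before and 4 h after dosing. IV dose of 1 mg/kg as a saphenous bolus in N,N-dimethylacetamide:propylene glycol:water (1:7:2); PO dose of 5 mg/kg by gavage in 0.5% methylcellulose. Plasma sampled 0–96 h and assayed by LC/MS/MS (LLOQ 1.00 ng/ml). Noncompartmental analysis; CL = dose/AUC(INF) after IV; F from dose-normalized AUC ratio.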

[4] = Terminal half life in Sprague-Dawley rat at 1 mg/kg, iv; assay type: ADME, organism-based; design: dose 1 mg/kg, route intravenous; conditions: in vivo, read-out: beta t1/2 (converted)
Procedure, shortened: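 Male Sprague-Dawley rats (n=3 per route, 0.34–0.35 kg) with jugular cannulas, fasted about 18 h before and 4 h after dosing. IV dose of 1 mg/kg in 20% ethanol/saline; oral dose of 5 mg/kg by gavage in 0.5% methylcellulose. Plasma sampled 0–96 h and assayed by LC/MS/MS (LLOQ 1.00 ng/ml). Noncompartmental analysis.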

[5] = Tmax in beagle dog at 5 mg/kg, po; assay type: ADME, organism-based, Canis lupus familiaris; design: dose 5 mg/kg, route oral; conditions: in vivo
Procedure, shortened: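 Male beagles (n=3, 10.1-12.7 kg) in one-way crossover, one-week washout after IV leg; fasted ~15 h before and 4 h after dosing. Single gavage 5 mg/kg in 0.5% aqueous methylcellulose. Plasma sampled 0-96 h, parent measured by validated LC/MS/MS (1.00-1000 ng/ml). Noncompartmental analysis; Tmax taken from observed data.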

[6] = Protein binding in human serum after 3 hrs by equilibrium dialysis; assay type: ADME, cell-free; conditions: read-out: PB (converted)
Procedure, shortened: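 Equilibrium dialysis of serum spiked to final 12.8, 25.6 and 38.5 µM against 134 mM phosphate buffer, pH 7.4, through a 10,000 Da cutoff membrane. Cells rotated at 20 rpm, 37°C, 3 h. Percent unbound taken as buffer concentration divided by serum concentration.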

Liver microsome [7] = test: Drug metabolism in human liver microsomes assessed as BMS-572273 metabolite formation at 100 uM after 1 hr in presence of NADPH and ketoconazole; assay type: ADME
[8] = Oral bioavailability in beagle dog at 5 mg/kg; assay type: ADME, organism-based, Canis lupus familiaris; conditions: in vivo; procedure, shortened: as §2
[9] = AUC (infinity) in chimpanzee at 1 mg/kg, po; assay type: ADME, organism-based, Pan troglodytes; design: dose 1 mg/kg, route oral, time infinity; conditions: plasma
Procedure, shortened: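 Two fasted male chimpanzees (58, 72 kg) received 1 mg/kg orally as a suspension in 0.5% methylcellulose/orange drink with 1% Tween 80 (1:1). Blood was sampled 0-96 h post-dose. Plasma was assayed by validated LC/MS/MS (LLOQ 1.00 ng/ml). Noncompartmental analysis gave AUC(INF) by the mixed log-linear trapezoidal method, with Cmax observed directly; values are mean (min, max).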

[10] = AUC (infinity) in beagle dog at 5 mg/kg, po; assay type: ADME, organism-based, Canis lupus familiaris; design: time infinity, dose 5 mg/kg, route oral; conditions: plasma
Procedure, shortened: (§3)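 Male beagle dogs (n=3, 10.1-12.7 kg) in a one-way IV/PO crossover with one-week washout, fasted ~15 h pre-dose and 4 h post-dose. Dosing was 1 mg/kg IV bolus into the saphenous vein in DMA:propylene glycol:water (1:7:2), or 5 mg/kg gavage in 0.5% methylcellulose. Blood was sampled 0-96 h. Plasma was assayed by LC/MS/MS (LLOQ 1.00 ng/ml) with noncompartmental analysis; Cmax was observed directly.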

Liver microsome [11] = test: Drug metabolism in human liver microsomes assessed as DPH-123554 metabolite formation at 100 uM after 1 hr in presence of NADPH and ketoconazole; assay type: ADME
[12] = Drug metabolism in rat hepatocytes assessed as decrease of compound level at 25 uM after 3 hrs by HPLC analysis; assay type: ADME, cell-based, Hepatocyte; conditions: read-out: Drug metabolism
[13] = Oral bioavailability in chimpanzee at 1 mg/kg; conditions: Pan troglodytes, in vivo
[14] = Drug metabolism in mouse hepatocytes assessed as at 25 uM after 3 hrs by HPLC analysis
[15] = Cmax in beagle dog at 5 mg/kg, po; assay type: ADME, organism-based, Canis lupus familiaris; design: dose 5 mg/kg, route oral; conditions: in vivo; procedure, shortened: as §3
[16] = AUC (infinity) in Sprague-Dawley rat at 1 mg/kg, iv; assay type: ADME, organism-based; design: time infinity, dose 1 mg/kg, route intravenous; conditions: plasma
Procedure, shortened: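 Male Sprague-Dawley rats (n=3 per route, 0.34-0.35 kg, cannulated), fasted ~18 h pre-dose and 4 h post-dose. Dosing was 1 mg/kg IV bolus in 20% ethanol/saline via the jugular cannula, or 5 mg/kg oral gavage in 0.5% aqueous methylcellulose. Jugular blood was sampled 0-96 h. Plasma was assayed by validated LC/MS/MS (LLOQ 1.00 ng/ml), and AUC(INF) was derived by noncompartmental mixed log-linear trapezoidal analysis.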

| Drug metabolism [1] | Drug metabolism [2] | Stability (Serum) | half-life [3] | half-life [4] | Tmax [5] | fraction unbound at 3 h [6] | Drug metabolism (Liver microsome [7]) | bioavailability [8] | AUC(0-inf) [9] | AUC(0-inf) [10] | Drug metabolism (Liver microsome [11]) | metabolised at 3 h, 25 µM [12] | bioavailability [13] | Drug metabolism [14] | Cmax [15] | AUC(0-inf) [16] | SMILES |
| --- | --- | --- | --- | --- | --- | --- | --- | --- | --- | --- | --- | --- | --- | --- | --- | --- | --- |
| metabolite_detected | metabolite_detected |  |  |  |  |  |  |  |  |  |  |  |  |  |  |  | CC[C@@H](C)Nc1nc(C)nc2c(-c3ccc(O)nc3C)c(C)nn12 |
|  |  | Stable | 43.9 h | 13.5 h | 0.75 h | 0.039 | metabolite_not_detected | 58.8% | 13.9 µM·h | 13 µM·h | metabolite_not_detected | 68% | 58.5% | metabolite_detected | 1800 nM | 2.9 µM·h | CC[C@@H](C)Nc1nc(C)nc2c(-c3ccc(OC)nc3C)c(C)nn12 [PEXACERFONT] |
